ChEMBL document CHEMBL4811254, “Beyond Basicity: Discovery of Nonbasic DENV-2 Protease Inhibitors with Potent Activity in Cell Culture” (J Med Chem, 2021)
Activity calls are given as the source filed them.

Columns and labels:
[1] = Passive membrane permeability of the compound in phosphate buffered saline assessed as concentration of the compound in acceptor plate at 200 uM incubated for 5 hrs by PAMPA assay based HPLC analysis; format: ADME
Outline: (§1)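 Precoated trilayer PAMPA, 5 h incubation. Acceptor and donor concentrations measured after 5 h. Permeability and mass retention calculated by a literature method.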

[2] = Passive membrane permeability of the compound in phosphate buffered saline assessed as concentration of the compound in donor plate at 200 uM incubated for 5 hrs by PAMPA assay based HPLC analysis; format: ADME; outline: as §1
[3] = Passive membrane permeability of the compound in phosphate buffered saline at 200 uM incubated for 5 hrs by PAMPA assay based HPLC analysis; format: ADME; details: PAMPA, read-out: permeability; outline: as §1
[4] = Passive membrane permeability of the compound in phosphate buffered saline assessed as mass retention of the compound at 200 uM incubated for 5 hrs by PAMPA assay based HPLC analysis; format: ADME; outline: as §1
[5] = molecular target: Prothrombin (Homo sapiens) (UniProt P00734); test: Inhibition of thrombin in human plasma using Boc-Val-Pro-Arg-AMC as substrate at 25 uM preincubated with enzyme for 15 mins followed by substrate addition and measured for 15 mins by fluorimetric assay; format: cell-free; details: time 30.0 min
[6] = Cytotoxicity against human HeLa cells assessed as reduction in cell viability incubated for 24 hrs by CellTiter-Blue assay; format: cell-based
Outline: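 Viability by CellTiter-Blue in HeLa or Huh-7 cells exposed to compound dilutions. Plates run in parallel with the reporter assay (HeLa) or the virus titer assay (Huh-7).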

Trypsin (Homo sapiens) = Trypsin (Homo sapiens) (UniProt P07477+P07478+P35030); test: Inhibition of trypsin (unknown origin) using Boc-Val-Pro-Arg-AMC as substrate at 50 uM preincubated with enzyme for 15 mins followed by substrate addition and measured for 15 mins by fluorimetric assay; format: protein assay; details: time 30.0 min
[7] = molecular target: Genome polyprotein (dengue virus type 2) (UniProt P29990); test: Inhibition of NS2B-NS3 protease in DENV2proHeLa system assessed as inhibition of luciferase signal at 12.5 uM incubated for 24 hrs by luciferase reporter gene assay; format: cell-based; details: HeLa
Outline: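 Stable DENV2proHeLa cells seeded at 2 × 10⁴/well and dosed immediately, then incubated 24 h at 37 °C. Cells lysed 15 min at room temperature. Luciferase read with coelenterazine (2.75 μM in PBS) injection, luminescence 5 s. Triplicates; percent inhibition calculated relative to untreated control; background from cell-free wells.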

[8] = molecular target: Genome polyprotein (West Nile virus) (UniProt P06935); test: Inhibition of WNV NS2B-NS3 protease expressed in Escherichia coli BL21 lambda(DE3) using FRET substrate preincubated with enzyme for 15 mins in presence of detergent CHAPS followed by substrate addition for 15 mins by fluorescence based analysis; details: time 30.0 min
Genome polyprotein = Genome polyprotein (dengue virus type 2, UniProt P29990); test: Inhibition of NS2B-NS3 protease in DENV2proHeLa system assessed as inhibition of luciferase signal incubated for 24 hrs by luciferase reporter gene assay; format: cell-based, HeLa
Outline: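 HeLa cells stably carrying the reporter system, 2 × 10⁴ per well, given inhibitor at seeding and held 24 h at 37 °C. Cells lysed 15 min at room temperature. Luciferase read for 5 s after injecting coelenterazine (2.75 μM in PBS). Triplicate wells per concentration; percent inhibition taken against untreated cells. EC50/EC90 from 4-parameter dose-response fit, background from cell-free wells subtracted.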

[9] = molecular target: Genome polyprotein (dengue virus type 2) (UniProt P29990); test: Inhibition of DENV2 NS2B-NS3 protease expressed in Escherichia coli BL21 lambda(DE3) using FRET substrate preincubated with enzyme for 15 mins in presence of detergent CHAPS followed by substrate addition for 15 mins by fluorescence based analysis; details: time 30.0 min

Sequence of Genome polyprotein (West Nile virus) (P06935 whole entry): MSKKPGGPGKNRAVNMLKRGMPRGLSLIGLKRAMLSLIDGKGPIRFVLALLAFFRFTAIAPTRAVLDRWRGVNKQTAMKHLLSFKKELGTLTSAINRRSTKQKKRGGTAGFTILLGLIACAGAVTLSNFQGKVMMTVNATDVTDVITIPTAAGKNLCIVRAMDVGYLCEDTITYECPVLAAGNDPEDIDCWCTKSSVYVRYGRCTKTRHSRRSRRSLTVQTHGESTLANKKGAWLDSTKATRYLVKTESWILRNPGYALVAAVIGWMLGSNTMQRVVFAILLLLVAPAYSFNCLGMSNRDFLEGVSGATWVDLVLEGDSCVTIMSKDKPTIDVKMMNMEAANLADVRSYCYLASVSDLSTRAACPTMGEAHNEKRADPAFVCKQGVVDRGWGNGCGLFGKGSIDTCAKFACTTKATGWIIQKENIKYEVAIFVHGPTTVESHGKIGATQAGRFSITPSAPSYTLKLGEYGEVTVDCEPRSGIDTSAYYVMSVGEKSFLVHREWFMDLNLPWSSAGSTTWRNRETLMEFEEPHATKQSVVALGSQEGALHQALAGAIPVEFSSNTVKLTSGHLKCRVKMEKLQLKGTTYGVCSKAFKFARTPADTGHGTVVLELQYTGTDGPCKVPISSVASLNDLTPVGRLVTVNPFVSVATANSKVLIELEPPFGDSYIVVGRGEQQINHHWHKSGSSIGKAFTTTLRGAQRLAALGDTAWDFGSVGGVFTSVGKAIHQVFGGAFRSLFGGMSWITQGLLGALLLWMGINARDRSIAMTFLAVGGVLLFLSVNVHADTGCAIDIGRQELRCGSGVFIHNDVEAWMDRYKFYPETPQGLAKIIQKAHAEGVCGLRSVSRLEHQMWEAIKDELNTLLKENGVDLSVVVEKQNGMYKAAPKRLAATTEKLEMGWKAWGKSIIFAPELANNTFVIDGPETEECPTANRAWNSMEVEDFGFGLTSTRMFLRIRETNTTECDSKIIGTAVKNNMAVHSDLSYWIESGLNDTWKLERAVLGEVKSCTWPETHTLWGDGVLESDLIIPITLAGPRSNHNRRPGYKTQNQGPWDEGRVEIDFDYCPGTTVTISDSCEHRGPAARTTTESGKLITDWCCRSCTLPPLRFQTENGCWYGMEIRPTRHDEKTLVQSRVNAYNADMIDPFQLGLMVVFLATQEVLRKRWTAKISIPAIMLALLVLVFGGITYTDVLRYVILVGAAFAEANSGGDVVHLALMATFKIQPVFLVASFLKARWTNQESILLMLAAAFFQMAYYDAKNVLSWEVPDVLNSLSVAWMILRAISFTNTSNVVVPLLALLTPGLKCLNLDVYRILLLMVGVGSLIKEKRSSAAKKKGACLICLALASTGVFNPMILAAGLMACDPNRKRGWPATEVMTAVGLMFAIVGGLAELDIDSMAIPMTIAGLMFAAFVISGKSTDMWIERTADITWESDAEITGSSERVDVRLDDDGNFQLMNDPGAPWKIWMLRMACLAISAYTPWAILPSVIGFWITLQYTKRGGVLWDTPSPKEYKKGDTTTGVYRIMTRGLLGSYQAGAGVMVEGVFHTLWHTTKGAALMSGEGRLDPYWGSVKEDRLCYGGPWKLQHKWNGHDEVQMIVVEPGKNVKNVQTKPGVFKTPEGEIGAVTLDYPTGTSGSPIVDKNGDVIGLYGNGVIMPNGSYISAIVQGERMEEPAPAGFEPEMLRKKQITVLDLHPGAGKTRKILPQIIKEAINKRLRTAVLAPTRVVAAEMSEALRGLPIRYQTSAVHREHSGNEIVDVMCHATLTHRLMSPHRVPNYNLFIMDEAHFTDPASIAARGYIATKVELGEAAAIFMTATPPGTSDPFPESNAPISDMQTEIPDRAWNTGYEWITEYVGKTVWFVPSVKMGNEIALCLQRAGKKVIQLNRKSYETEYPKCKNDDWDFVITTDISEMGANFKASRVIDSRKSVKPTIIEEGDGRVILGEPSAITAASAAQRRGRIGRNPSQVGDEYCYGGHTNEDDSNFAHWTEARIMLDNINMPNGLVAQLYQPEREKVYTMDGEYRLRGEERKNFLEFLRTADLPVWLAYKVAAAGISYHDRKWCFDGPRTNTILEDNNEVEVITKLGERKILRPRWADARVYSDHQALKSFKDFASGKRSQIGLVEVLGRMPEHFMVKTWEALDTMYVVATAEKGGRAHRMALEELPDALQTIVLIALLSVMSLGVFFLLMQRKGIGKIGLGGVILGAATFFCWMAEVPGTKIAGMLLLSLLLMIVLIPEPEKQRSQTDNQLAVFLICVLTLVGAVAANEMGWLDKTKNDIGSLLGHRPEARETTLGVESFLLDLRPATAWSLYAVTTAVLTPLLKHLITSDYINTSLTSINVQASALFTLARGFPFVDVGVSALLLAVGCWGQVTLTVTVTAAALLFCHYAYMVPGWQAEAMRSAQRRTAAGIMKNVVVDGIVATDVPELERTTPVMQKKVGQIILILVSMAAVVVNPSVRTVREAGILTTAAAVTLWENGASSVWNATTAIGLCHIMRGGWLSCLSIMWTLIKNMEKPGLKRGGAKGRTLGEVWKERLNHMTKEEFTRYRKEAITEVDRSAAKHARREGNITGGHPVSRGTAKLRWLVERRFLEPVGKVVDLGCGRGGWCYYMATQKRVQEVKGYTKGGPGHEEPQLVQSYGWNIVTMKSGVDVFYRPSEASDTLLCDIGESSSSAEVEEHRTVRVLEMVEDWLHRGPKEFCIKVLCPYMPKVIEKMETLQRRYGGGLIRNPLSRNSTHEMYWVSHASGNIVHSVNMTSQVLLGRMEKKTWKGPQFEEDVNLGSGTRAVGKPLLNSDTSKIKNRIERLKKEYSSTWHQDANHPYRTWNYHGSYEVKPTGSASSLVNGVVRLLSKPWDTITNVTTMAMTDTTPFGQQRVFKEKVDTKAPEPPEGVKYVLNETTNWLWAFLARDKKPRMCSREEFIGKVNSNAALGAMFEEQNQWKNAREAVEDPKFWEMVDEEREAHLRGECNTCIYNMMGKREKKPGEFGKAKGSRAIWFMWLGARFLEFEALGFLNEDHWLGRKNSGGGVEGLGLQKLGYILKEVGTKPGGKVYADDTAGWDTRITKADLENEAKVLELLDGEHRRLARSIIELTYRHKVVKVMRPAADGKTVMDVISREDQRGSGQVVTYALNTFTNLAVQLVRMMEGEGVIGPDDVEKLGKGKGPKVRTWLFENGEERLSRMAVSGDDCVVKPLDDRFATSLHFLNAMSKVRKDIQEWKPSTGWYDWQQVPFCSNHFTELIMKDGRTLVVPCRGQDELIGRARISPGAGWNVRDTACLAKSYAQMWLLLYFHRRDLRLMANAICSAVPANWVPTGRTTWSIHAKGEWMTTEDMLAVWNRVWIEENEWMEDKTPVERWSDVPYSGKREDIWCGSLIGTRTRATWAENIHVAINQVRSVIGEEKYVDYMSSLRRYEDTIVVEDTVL

SMILES | Activity [1] [µM] | Activity [2] [µM] | Papp at 5 h, 200 µM [3] [×10⁻⁶ cm/s] | Activity [4] [%] | inhibition [5] | CC50 at 24 h [6] [µM] | inhibition (Trypsin (Homo sapiens)) | inhibition [7] [%] | inhibition [8] | EC50 (Genome polyprotein) [µM] | inhibition [9]
NC(=O)N1c2ccccc2C=Cc2ccccc21 [CARBAMAZEPINE] | 42 | 187 | 8.9 | -7.6 |  |  |  |  |  |  | 
CCCCCCCC(=O)N[C@H](C(=O)NCc1ccc(C(N)=O)cc1)c1ccc(OCc2ccccc2)cc1 |  |  |  |  | inactive | > 50 | inactive | 56 | Active |  | 
NC(=O)c1cccc(NC(=O)[C@@H](NC(=O)c2ccc(-c3cncnc3)cc2)c2ccc(OCc3ccccc3)cc2)c1 |  |  |  |  | inactive | > 50 | inactive | 59 | Active | 8.1 | Active
O=C1NC(=O)C(c2ccccc2)(c2ccccc2)N1 [PHENYTOIN] | 25 | 166 | 5.7 | 8.7 |  |  |  |  |  |  | 
CCCCCC(=O)N[C@H](C(=O)Nc1cccc(C(N)=O)c1)c1ccc(OCc2ccccc2)cc1 |  |  |  |  | inactive | > 50 | inactive | 76 |  | 4.6 | Active
NC(=O)c1ccc(CNC(=O)[C@@H](NC(=O)c2ccc(OCc3ccccc3)cc2)c2ccc(OCc3ccccc3)cc2)cc1 |  |  |  |  | inactive | > 25 | inactive | 64 | Active | 4 | Active
CCCCCC(=O)N[C@H](C(=O)NCc1ccc(C(N)=O)cc1)c1ccc(OCc2c(Cl)cccc2Cl)cc1 |  |  |  |  | inactive | > 50 | inactive | 71 | Active | 8.3 | Active
NC(=O)c1cccc(NC(=O)[C@@H](NC(=O)c2ccc(Oc3ccc4c(c3)OCCO4)cc2)c2ccc(OCc3ccccc3)cc2)c1 |  |  |  |  | inactive | > 100 | inactive | 61 | Active | 3.8 | Active
CCCCCC(=O)N[C@H](C(=O)Nc1cccc(C(N)=O)c1)c1ccc(OCc2c(Cl)cccc2Cl)cc1 |  |  |  |  | inactive | > 50 | inactive | 65 |  | 2.4 | Active
NC(=O)c1cccc(NC(=O)[C@@H](NC(=O)c2ccc3c(c2)OCCO3)c2ccc(OCc3ccccc3)cc2)c1 |  |  |  |  | inactive | > 100 | inactive | 69 |  | 5.4 | Active
COc1cccc(COc2ccc([C@H](NC(=O)c3ccc(C(=O)c4ccccc4)cc3)C(=O)Nc3cccc(C(N)=O)c3)cc2)c1 |  |  |  |  | inactive | > 100 | inactive | 79 |  | 1.2 | Active
NC(=O)c1cccc(NC(=O)[C@@H](NC(=O)c2ccc(Oc3ccccc3)cc2)c2ccc(OCc3c(Cl)cccc3Cl)cc2)c1 |  |  |  |  | inactive | > 50 | inactive | 71 |  | 2.2 | Active
CCCCCCCS(=O)(=O)N[C@H](C(=O)NCc1ccc(C(N)=O)cc1)c1ccc(OCc2ccccc2)cc1 |  |  |  |  | inactive | > 25 | inactive | 47 | Active | 11 | 
NC(=O)c1cccc(NC(=O)[C@@H](NC(=O)c2ccc(Oc3cccc4c3C(=O)CC4)cc2)c2ccc(OCc3ccccc3)cc2)c1 |  |  |  |  | inactive | > 100 | inactive | 57 | Active | 3.9 | 
NC(=O)c1cccc(NC(=O)[C@@H](NC(=O)c2cccc(Oc3ccccc3)c2)c2ccc(OCc3ccccc3)cc2)c1 |  |  |  |  | inactive | > 100 | inactive | 84 |  | 1.7 | Active
Cn1c(=O)c2c(ncn2C)n(C)c1=O [CAFFEINE] | 33 | 173 | 7.3 | 2.4 |  |  |  |  |  |  | 
CCCCCCC(=O)N[C@H](C(=O)NCc1ccc(C(N)=O)cc1)c1ccc(OCc2ccccc2)cc1 |  |  |  |  | inactive | > 50 | inactive | 52 |  | 7.9 | Active
CCCCCC(=O)N[C@@H](C(=O)NCc1ccc(C(N)=O)cc1)c1ccc(OCc2ccc(Cl)c(Cl)c2)cc1 |  |  |  |  | inactive | > 50 | inactive | 19 |  |  | Active
COc1ccccc1Oc1ccc(C(=O)N[C@H](C(=O)Nc2cccc(C(N)=O)c2)c2ccc(OCc3ccccc3)cc2)cc1 |  |  |  |  | inactive | > 100 | inactive | 77 | Active | 2.2 | Active
CCCCCC(=O)N[C@H](C(=O)NNc1ccc(C(N)=O)cc1)c1ccc(OCc2ccccc2)cc1 |  |  |  |  | inactive | > 25 | inactive | 60 |  | 8.7 | Active
CCCCCCN[C@H](C(=O)NCc1ccc(C(N)=O)cc1)c1ccc(OCc2ccccc2)cc1 |  |  |  |  | inactive | > 50 | inactive | 19 |  |  | Active
CCCCCC(=O)N[C@H](C(=O)NCc1ccc(C(N)=O)cc1)c1ccc(OCc2cccc(OC)c2)cc1 |  |  |  |  | inactive | > 100 | inactive | 61 |  | 7.3 | Active
CCCCCC(=O)N[C@H](C(=O)N1CCC(C(=O)Nc2ccccc2)CC1)c1ccc(OCc2ccccc2)cc1 |  |  |  |  | inactive | > 50 | inactive | 35 |  | 20 | Active
